What was measured:
[1] = Competitive inhibition of Saponaria officinalis saporin L3 expressed in yeast using RNA A10 as substrate preincubated for 10 mins followed substrate addition by luciferase assay
[2] = Competitive inhibition of Saponaria officinalis saporin L1 using RNA A10 as substrate preincubated for 10 mins followed substrate addition by continuous luciferase assay
[3] = Competitive inhibition of Saponaria officinalis saporin L3 expressed in yeast using yeast tRNA as substrate
[4] = Competitive inhibition of Saponaria officinalis saporin L3 expressed in yeast using rabbit rRNA as substrate
In short: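 Saporin L3 secreted from yeast cultures and purified to near-homogeneity. Substrate was isolated rabbit 80S ribosomes purified in-house, fixed at 100 nM, with concentration from A260. Inhibitor at varying concentrations was preincubated with enzyme for 10 min. K_i* was taken as slow-onset competitive inhibition.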

[5] = Competitive inhibition of Saponaria officinalis saporin L3 A14C mutant expressed in yeast using yeast tRNA as substrate
In short: (§1)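 Saporin L3 A14C, secreted from yeast and purified. Substrate held fixed: isolated rabbit 80S ribosomes (100 nM) or yeast tRNA (1.0 mg/mL). Inhibitor preincubated with enzyme 10 min for slow-onset binding before substrate, then adenine release read by coupled luciferase method. Ki* taken from competitive inhibition fit.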

[6] = Competitive inhibition of Saponaria officinalis saporin L3 A14C mutant expressed in yeast using rabbit rRNA as substrate; in short: as §1
[7] = Inhibition of yeast expressing Saponaria officinalis saporin L3 A14C mutant-mediated suppression of luciferase mRNA translation in rabbit reticulocyte extract preincubated with protein for 10 mins followed by addition of rabbit reticulocyte translation system for 90 mins by luciferase assay
In short: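 Rabbit reticulocyte lysate translation of luciferase-encoding mRNA. 10 nM SAP A14C preincubated 10 min with increasing inhibitor in pH 7.4 buffer, then added to translation mix, 30 °C, 90 min. Luciferase luminescence read. Control contained top inhibitor concentration without enzyme. Percent translation vs log inhibitor fit to dose-response curve for EC50.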

Row | SMILES | Ki [1] [nM] | also measured
1 | CO[C@@H]1[C@H](OP(=O)(O)OC[C@H]2CN(Cc3c[nH]c4c(N)ncnc34)C[C@@H]2OP(=O)(O)OC[C@H]2O[C@@H](n3cnc4c(=O)[nH]c(N)nc43)[C@H](OC)[C@@H]2OP(=O)(O)OCCCO)[C@@H](CO)O[C@H]1n1cnc2c(=O)[nH]c(N)nc21 | 10.5 | 
2 | CO[C@@H]1[C@H](O)[C@@H](COP(=O)(O)O[C@H]2[C@@H](OC)[C@H](n3cnc4c(=O)[nH]c(N)nc43)O[C@@H]2COP(=O)(O)O[C@H]2CN(Cc3c[nH]c4c(N)ncnc34)C[C@@H]2COP(=O)(O)OC2[C@@H](OC)[C@H](n3cnc4c(=O)[nH]c(N)nc43)O[C@@H]2CO)O[C@H]1n1cnc2c(N)ncnc21 (stereo partly drawn) | 6.1 | 
3 | CO[C@@H]1[C@H](OP(=O)(O)OC[C@H]2CN(Cc3c[nH]c4c(N)ncnc34)C[C@@H]2OP(=O)(O)OCCCO)[C@@H](COP(=O)(O)OCCCO)O[C@H]1n1cnc2c(=O)[nH]c(N)nc21 | 188 | 
4 | CO[C@@H]1[C@H](OP(=O)(O)OCCCO)[C@@H](COP(=O)(O)O[C@H]2CN(CCc3c[nH]c4c(N)ncnc34)C[C@@H]2COP(=O)(O)OCCCO)O[C@H]1n1cnc2c(=O)[nH]c(N)nc21 | 12.4 | 
5 | CO[C@@H]1[C@H](O)[C@@H](COP(=O)(O)O[C@H]2CN(Cc3c[nH]c4c(N)ncnc34)C[C@@H]2CO)O[C@H]1n1cnc2c(=O)[nH]c(N)nc21 | 21300 | 
6 | CO[C@@H]1[C@H](OP(=O)(O)OCCCO)[C@@H](COP(=O)(O)OCC(COP(=O)(O)OCCCO)NCc2c[nH]c3c(N)ncnc23)O[C@H]1n1cnc2c(=O)[nH]c(N)nc21 (stereo partly drawn) |  | Ki [2]: 43.2 nM
7 | CO[C@@H]1[C@H](O)[C@@H](COP(=O)(O)O[C@H]2CN(Cc3c[nH]c4c(N)ncnc34)C[C@@H]2COP(=O)(O)OCCCO)O[C@H]1n1cnc2c(=O)[nH]c(N)nc21 | 19.3 | 
8 | CO[C@@H]1[C@H](OP(=O)(O)OCCCO)[C@@H](COP(=O)(O)O[C@H]2CN(Cc3c[nH]c4c(N)ncnc34)C[C@@H]2COP(=O)(O)OCCCO)O[C@H]1n1cnc2c(=O)[nH]c(N)nc21 | 3.3 | Ki [3]: 9.9 nM; Ki [4]: 6.7 nM; Ki [5]: 8.4 nM; Ki [6]: 5.4 nM; IC50 [7]: 13 nM
9 | CO[C@@H]1[C@H](OP(=O)(O)OC[C@H]2O[C@@H](n3cnc4c(=O)[nH]c(N)nc43)[C@H](OC)[C@@H]2OP(=O)(O)OC[C@H]2CN(Cc3c[nH]c4c(N)ncnc34)C[C@@H]2OP(=O)(O)OCCCO)[C@@H](CO)O[C@H]1n1cnc2c(=O)[nH]c(N)nc21 | 212 | 
10 | CO[C@@H]1[C@H](OP(=O)(O)OCCCO)[C@@H](COP(=O)(O)O[C@H]2CN(Cc3c[nH]c4c(N)ncnc34)C[C@@H]2CO)O[C@H]1n1cnc2c(=O)[nH]c(N)nc21 | 10700 | 
11 | CO[C@@H]1[C@H](O)[C@@H](COP(=O)(O)O[C@H]2CN(Cc3c[nH]c4c(N)ncnc34)C[C@@H]2COP(=O)(O)OC2[C@@H](OC)[C@H](n3cnc4c(=O)[nH]c(N)nc43)O[C@@H]2CO)O[C@H]1n1cnc2c(=O)[nH]c(N)nc21 (stereo partly drawn) | 33 | 
12 | CO[C@@H]1[C@H](OP(=O)(O)OC[C@H]2CN(Cc3c[nH]c4c(N)ncnc34)C[C@@H]2OP(=O)(O)OC[C@H]2O[C@@H](n3cnc4c(=O)[nH]c(N)nc43)[C@H](OC)[C@@H]2OP(=O)(O)OCCCO)[C@@H](COP(=O)(O)OCCCO)O[C@H]1n1cnc2c(=O)[nH]c(N)nc21 | 7.4 | 
13 | CO[C@@H]1[C@H](OP(=O)(O)OCCCO)[C@@H](COP(=O)(O)OCC(CNCc2c[nH]c3c(N)ncnc23)COP(=O)(O)OCCCO)O[C@H]1n1cnc2c(=O)[nH]c(N)nc21 (mixture of isomers) | 26.8 | 
